Experimental data reported in ChEMBL document CHEMBL2375290, “Nonclassical antifolates, part 3: synthesis, biological evaluation and molecular modeling study of some new 2-heteroarylthio-quinazolin-4-ones” (Eur J Med Chem, 2013).
Converted amounts (≈) assume the structure as drawn.

Key:
[1] = test system: T47D; experiment: Cytotoxicity against human T47D cells at 10 uM after 48 hrs by coulter counter analysis; type: functional; settings: read-out: GI
[2] = test system: Hs-578T; experiment: Cytotoxicity against human Hs578T cells at 10 uM after 48 hrs by coulter counter analysis; type: functional; settings: read-out: GI
[3] = test system: MCF7; experiment: Cytotoxicity against human MCF7 cells at 10 uM after 48 hrs by coulter counter analysis; type: functional; settings: MCF7, 48 h, read-out: GI
[4] = test system: MDA-MB-231; experiment: Cytotoxicity against human MDA-MB-231 cells at 10 uM after 48 hrs by coulter counter analysis; type: functional; settings: MDA-MB-231, 48 h, read-out: GI
[5] = test system: PC-3; experiment: Cytotoxicity against human PC3 cells at 10 uM after 48 hrs by coulter counter analysis; type: functional; settings: PC-3, 48 h, read-out: GI
[6] = test system: UO-31; experiment: Cytotoxicity against human UO31 cells at 10 uM after 48 hrs by coulter counter analysis; type: functional; settings: UO-31, 48 h, read-out: GI
[7] = test system: RXF 393; experiment: Cytotoxicity against human RXF393 cells at 10 uM after 48 hrs by coulter counter analysis; type: functional; settings: RXF 393, 48 h, read-out: GI
[8] = test system: SN12C; experiment: Cytotoxicity against human SN12C cells at 10 uM after 48 hrs by coulter counter analysis; type: functional; settings: read-out: GI
[9] = test system: A498; experiment: Cytotoxicity against human A498 cells at 10 uM after 48 hrs by coulter counter analysis; type: functional; settings: A498, 48 h, read-out: GI
[10] = test system: CAKI-1; experiment: Cytotoxicity against human Caki1 cells at 10 uM after 48 hrs by coulter counter analysis; type: functional; settings: CAKI-1, 48 h, read-out: GI
[11] = Cytotoxicity against human NCI-ADR-RES cells at 10 uM after 48 hrs by coulter counter analysis; type: functional; settings: read-out: GI
[12] = test system: OVCAR-4; experiment: Cytotoxicity against human OVCAR4 cells at 10 uM after 48 hrs by coulter counter analysis; type: functional; settings: OVCAR-4, 48 h, read-out: GI
[13] = test system: UACC-62; experiment: Cytotoxicity against human UACC62 cells at 10 uM after 48 hrs by coulter counter analysis; type: functional; settings: UACC-62, 48 h, read-out: GI
[14] = test system: IGROV-1; experiment: Cytotoxicity against human IGROV1 cells at 10 uM after 48 hrs by coulter counter analysis; type: functional; settings: IGROV-1, 48 h, read-out: GI
[15] = test system: SK-MEL-5; experiment: Cytotoxicity against human SK-MEL-5 cells at 10 uM after 48 hrs by coulter counter analysis; type: functional; settings: SK-MEL-5, 48 h, read-out: GI
[16] = test system: Malme-3M; experiment: Cytotoxicity against human MALME-3M cells at 10 uM after 48 hrs by coulter counter analysis; type: functional; settings: read-out: GI
[17] = test system: MDA-MB-435; experiment: Cytotoxicity against human MDA-MB-435 cells at 10 uM after 48 hrs by coulter counter analysis; type: functional; settings: MDA-MB-435, 48 h, read-out: GI
[18] = test system: SNB-75; experiment: Cytotoxicity against human SNB75 cells at 10 uM after 48 hrs by coulter counter analysis; type: functional; settings: SNB-75, 48 h, read-out: GI
[19] = test system: LOX IMVI; experiment: Cytotoxicity against human LOXIMVI cells at 10 uM after 48 hrs by coulter counter analysis; type: functional; settings: read-out: GI
[20] = test system: SNB-19; experiment: Cytotoxicity against human SNB19 cells at 10 uM after 48 hrs by coulter counter analysis; type: functional; settings: SNB-19, 48 h, read-out: GI
[21] = test system: NCI-H522; experiment: Cytotoxicity against human NCI-H522 cells at 10 uM after 48 hrs by coulter counter analysis; type: functional; settings: NCI-H522, 48 h, read-out: GI
[22] = test system: SF-295; experiment: Cytotoxicity against human SF295 cells at 10 uM after 48 hrs by coulter counter analysis; type: functional; settings: SF-295, 48 h, read-out: GI
[23] = test system: NCI-H23; experiment: Cytotoxicity against human NCI-H23 cells at 10 uM after 48 hrs by coulter counter analysis; type: functional; settings: NCI-H23, 48 h, read-out: GI
[24] = Cytotoxicity against human EKVX cells at 10 uM after 48 hrs by coulter counter analysis; type: functional; settings: read-out: GI
[25] = test system: NCI-H226; experiment: Cytotoxicity against human NCI-H226 cells at 10 uM after 48 hrs by coulter counter analysis; type: functional; settings: NCI-H226, 48 h, read-out: GI
[26] = test system: A549; experiment: Cytotoxicity against human A549/ATCC cells at 10 uM after 48 hrs by coulter counter analysis; type: functional; settings: A549, 48 h, read-out: GI
[27] = test system: RPMI-8226; experiment: Cytotoxicity against human RPMI8226 cells at 10 uM after 48 hrs by coulter counter analysis; type: functional; settings: RPMI-8226, 48 h, read-out: GI
[28] = test system: SR; experiment: Cytotoxicity against human SR cells at 10 uM after 48 hrs by coulter counter analysis; type: functional; settings: read-out: GI
[29] = test system: MOLT-4; experiment: Cytotoxicity against human MOLT4 cells at 10 uM after 48 hrs by coulter counter analysis; type: functional; settings: MOLT-4, 48 h, read-out: GI
[30] = test system: CCRF-CEM; experiment: Cytotoxicity against human CCRF-CEM cells at 10 uM after 48 hrs by coulter counter analysis; type: functional; settings: read-out: GI
[31] = test system: HL-60(TB); experiment: Cytotoxicity against human HL-60(TB) cells at 10 uM after 48 hrs by coulter counter analysis; type: functional; settings: HL-60, 48 h, read-out: GI
[32] = test system: Escherichia coli; experiment: Antimicrobial activity against Escherichia coli after 24 hrs by micro-dilution susceptibility method
[33] = test system: Bacillus subtilis; experiment: Antimicrobial activity against Bacillus subtilis after 24 hrs by micro-dilution susceptibility method; type: functional
Outline: (§1)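 Broth microdilution in Müller-Hinton broth against S. aureus IFO 3060, B. subtilis IFO 3007, E. coli IFO 3301 and P. aeruginosa IFO 3448. These are the same standard strains used in the disc-diffusion primary screen. Compounds were solubilized in DMSO. MIC recorded as the minimal inhibitory concentration.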

[34] = test system: Staphylococcus aureus; experiment: Antimicrobial activity against Staphylococcus aureus after 24 hrs by micro-dilution susceptibility method; type: functional; outline: as §1
[35] = test system: Pseudomonas aeruginosa; experiment: Antimicrobial activity against Pseudomonas aeruginosa at 200 ug after 24 hrs by agar disc diffusion method; type: functional; settings: read-out: DIZ
[36] = test system: Escherichia coli; experiment: Antimicrobial activity against Escherichia coli at 200 ug after 24 hrs by agar disc diffusion method; type: functional; settings: read-out: DIZ
[37] = test system: Micrococcus luteus; experiment: Antimicrobial activity against Micrococcus luteus at 200 ug after 24 hrs by agar disc diffusion method; type: functional; settings: read-out: DIZ
[38] = test system: Bacillus subtilis; experiment: Antimicrobial activity against Bacillus subtilis at 200 ug after 24 hrs by agar disc diffusion method; type: functional; settings: read-out: DIZ
[39] = target: T1, Dihydrofolate reductase (Bos taurus, UniProt P00376); experiment: Inhibition of bovine DHFR after 2 mins by spectrophotometry
T1 sequence (P00376 whole entry): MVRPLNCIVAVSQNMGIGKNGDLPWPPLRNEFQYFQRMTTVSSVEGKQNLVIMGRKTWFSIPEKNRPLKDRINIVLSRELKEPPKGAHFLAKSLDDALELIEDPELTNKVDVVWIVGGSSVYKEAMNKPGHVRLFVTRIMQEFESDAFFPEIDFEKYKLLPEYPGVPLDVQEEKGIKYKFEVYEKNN

[40] = test system: Staphylococcus aureus; experiment: Antimicrobial activity against Staphylococcus aureus at 200 ug after 24 hrs by agar disc diffusion method; type: functional; settings: read-out: DIZ

Which results are given for `COc1cc2nc(Sc3ncccc3C(=O)O)n(Cc3ccccc3)c(=O)c2cc1OC`?
inhibition of growth at 10 µM [1]: < 10%; inhibition of growth at 10 µM [2]: < 10%; inhibition of growth at 10 µM [3]: 13.5%; inhibition of growth at 10 µM [4]: < 10%; inhibition of growth at 10 µM [5]: < 10%; inhibition of growth at 10 µM [6]: 14.6%; inhibition of growth at 10 µM [7]: < 10%; inhibition of growth at 10 µM [8]: < 10%; inhibition of growth at 10 µM [9]: < 10%; inhibition of growth at 10 µM [10]: 15.9%; inhibition of growth at 10 µM [11]: < 10%; inhibition of growth at 10 µM [12]: 14.3%; inhibition of growth at 10 µM [13]: 11.6%; inhibition of growth at 10 µM [14]: < 10%; inhibition of growth at 10 µM [15]: < 10%; inhibition of growth at 10 µM [16]: < 10%; inhibition of growth at 10 µM [17]: < 10%; inhibition of growth at 10 µM [18]: < 10%; inhibition of growth at 10 µM [19]: < 10%; inhibition of growth at 10 µM [20]: < 10%; inhibition of growth at 10 µM [21]: 17.3%; inhibition of growth at 10 µM [22]: < 10%; inhibition of growth at 10 µM [23]: < 10%; inhibition of growth at 10 µM [24]: 23.1%; inhibition of growth at 10 µM [25]: 14%; inhibition of growth at 10 µM [26]: < 10%; inhibition of growth at 10 µM [27]: 12.5%; inhibition of growth at 10 µM [28]: 29.8%; inhibition of growth at 10 µM [29]: 13.8%; inhibition of growth at 10 µM [30]: < 10%; inhibition of growth at 10 µM [31]: 13.2%; MIC [32]: 4 µg/mL (≈ 8.9 µM); MIC [33]: 2 µg/mL (≈ 4.45 µM); MIC [34]: 4 µg/mL (≈ 8.9 µM); zone of inhibition at 200 µg/disc [35]: 12 mm; zone of inhibition at 200 µg/disc [36]: 18 mm; zone of inhibition at 200 µg/disc [37]: 15 mm; zone of inhibition at 200 µg/disc [38]: 26 mm; IC50 [39]: 5 µM; zone of inhibition at 200 µg/disc [40]: 22 mm
